{"source": "ChEMBL document CHEMBL4689842", "about": "“EUbOPEN Chemogenomics Library wave 1” (2021)", "tested_on": "HEK-293T", "assay": "Multiplex assay against HEK293T;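 for Population Tubulin-Different-Phenotype (%): share of the cells with healthy nuclei that show this phenotype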", "format": "toxicity, cell-based", "conditions": "human", "outline": "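Tubulin, mitochondrial-mass and membrane-permeability phenotypes are per cents of healthy-nucleus cells. Cells were gated by CellPathfinder machine learning into Hoechst high-intensity objects or normal cells, normal cells into healthy, pyknosed or fragmented nuclei, and pyknosed cells into mitotic or apoptotic. Before that, live cells stained at seeding with Hoechst33342, BioTracker Green Microtubule Cytoskeleton Dye, MitoTracker Red and Annexin V Alexa Fluor 680 were imaged on a CQ1 microscope at 37°C and 5% CO2 after compound addition.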", "key": {"[1]": {"conditions": "12 h, 1 µM, compound concentration 1 uM, replicate 1"}, "[2]": {"conditions": "12 h, 1 µM, compound concentration 1 uM, replicate 2"}, "[3]": {"conditions": "12 h, 10 µM, compound concentration 10 uM, replicate 1"}, "[4]": {"conditions": "12 h, 10 µM, compound concentration 10 uM, replicate 2"}, "[5]": {"conditions": "24 h, 1 µM, compound concentration 1 uM, replicate 1"}, "[6]": {"conditions": "24 h, 1 µM, compound concentration 1 uM, replicate 2"}, "[7]": {"conditions": "24 h, 10 µM, compound concentration 10 uM, replicate 1"}, "[8]": {"conditions": "24 h, 10 µM, compound concentration 10 uM, replicate 2"}, "[9]": {"conditions": "48 h, 10 µM, compound concentration 10 uM, replicate 1"}, "[10]": {"conditions": "48 h, 10 µM, compound concentration 10 uM, replicate 2"}}, "note": "“And” between values parts separate entries of the source, which are not always exact repeats. Equal values may be shown once.", "data": [{"smiles": "CC(C)Oc1ccc(C(=O)N[C@H](CNC(=O)CN(C)C)Cc2ccc(-c3cn4cccc([C@H](C)O)c4n3)cc2)cc1Cl", "note": "[GSK-923295A]", "values": [{"measurement": "Population Apoptotic (%)", "setting": "[1]", "value": 15, "unit": "%"}, {"measurement": "Population Fragmented Nuclei (%)", "setting": "[1]", "value": 9, "unit": "%"}, {"measurement": "Population Healthy Nuclei (%)", "setting": "[1]", "value": 61, "unit": "%"}, {"measurement": "Population Hoechst High Intensity Objects (%)", "setting": "[1]", "value": 8, "unit": "%"}, {"measurement": "Population Membrane Permeable-Phenotype (%)", "setting": "[1]", "value": 6, "unit": "%"}, {"measurement": "Population Mitochondria Different-Phenotype (%)", "setting": "[1]", "value": 10, "unit": "%"}, {"measurement": "Population Mitotic Cells (%)", "setting": "[1]", "value": 84, "unit": "%"}, {"measurement": "Population Normal (%)", "setting": "[1]", "value": 91, "unit": "%"}, {"measurement": "Population Pyknosed Nuclei (%)", "setting": "[1]", "value": 28, "unit": "%"}, {"measurement": "Population Tubulin-Different-Phenotype (%)", "setting": "[1]", "value": 15, "unit": "%"}, {"measurement": "Total Cell Count", "setting": "[1]", "value": 623}, {"measurement": "Population Apoptotic (%)", "setting": "[2]", "value": 7, "unit": "%"}, {"measurement": "Population Fragmented Nuclei (%)", "setting": "[2]", "value": 6, "unit": "%"}, {"measurement": "Population Healthy Nuclei (%)", "setting": "[2]", "value": 69, "unit": "%"}, {"measurement": "Population Hoechst High Intensity Objects (%)", "setting": "[2]", "value": 2, "unit": "%"}, {"measurement": "Population Membrane Permeable-Phenotype (%)", "setting": "[2]", "value": 3, "unit": "%"}, {"measurement": "Population Mitochondria Different-Phenotype (%)", "setting": "[2]", "value": 12, "unit": "%"}, {"measurement": "Population Mitotic Cells (%)", "setting": "[2]", "value": 92, "unit": "%"}, {"measurement": "Population Normal (%)", "setting": "[2]", "value": 97, "unit": "%"}, {"measurement": "Population Pyknosed Nuclei (%)", "setting": "[2]", "value": 24, "unit": "%"}, {"measurement": "Population Tubulin-Different-Phenotype (%)", "setting": "[2]", "value": 25, "unit": "%"}, {"measurement": "Total Cell Count", "setting": "[2]", "value": 1239}, {"measurement": "Population Apoptotic (%)", "setting": "[3]", "value": "33% and 93%"}, {"measurement": "Population Fragmented Nuclei (%)", "setting": "[3]", "value": "22% and 19%"}, {"measurement": "Population Healthy Nuclei (%)", "setting": "[3]", "value": "37% and 22%"}, {"measurement": "Population Hoechst High Intensity Objects (%)", "setting": "[3]", "value": "20% and 23%"}, {"measurement": "Population Normal (%)", "setting": "[3]", "value": "79% and 76%"}, {"measurement": "Population Pyknosed Nuclei (%)", "setting": "[3]", "value": "39% and 58%"}, {"measurement": "Population Tubulin-Different-Phenotype (%)", "setting": "[3]", "value": "82% and 100%"}, {"measurement": "Population Healthy Nuclei (%)", "setting": "[4]", "value": "28% and 73%"}, {"measurement": "Population Hoechst High Intensity Objects (%)", "setting": "[4]", "value": 4, "unit": "%"}, {"measurement": "Population Membrane Permeable-Phenotype (%)", "setting": "[4]", "value": "13% and 21%"}, {"measurement": "Population Mitochondria Different-Phenotype (%)", "setting": "[4]", "value": "86% and 42%"}, {"measurement": "Population Mitotic Cells (%)", "setting": "[4]", "value": "32% and 82%"}, {"measurement": "Population Normal (%)", "setting": "[4]", "value": 95, "unit": "%"}, {"measurement": "Population Pyknosed Nuclei (%)", "setting": "[4]", "value": "62% and 24%"}, {"measurement": "Population Tubulin-Different-Phenotype (%)", "setting": "[4]", "value": "94% and 98%"}, {"measurement": "Population Apoptotic (%)", "setting": "[5]", "value": 10, "unit": "%"}, {"measurement": "Population Fragmented Nuclei (%)", "setting": "[5]", "value": 10, "unit": "%"}, {"measurement": "Population Healthy Nuclei (%)", "setting": "[5]", "value": 65, "unit": "%"}, {"measurement": "Population Hoechst High Intensity Objects (%)", "setting": "[5]", "value": 7, "unit": "%"}, {"measurement": "Population Membrane Permeable-Phenotype (%)", "setting": "[5]", "value": 6, "unit": "%"}, {"measurement": "Population Mitochondria Different-Phenotype (%)", "setting": "[5]", "value": 11, "unit": "%"}, {"measurement": "Population Mitotic Cells (%)", "setting": "[5]", "value": 90, "unit": "%"}, {"measurement": "Population Normal (%)", "setting": "[5]", "value": 92, "unit": "%"}, {"measurement": "Population Pyknosed Nuclei (%)", "setting": "[5]", "value": 24, "unit": "%"}, {"measurement": "Population Tubulin-Different-Phenotype (%)", "setting": "[5]", "value": 23, "unit": "%"}, {"measurement": "Total Cell Count", "setting": "[5]", "value": 668}, {"measurement": "Population Apoptotic (%)", "setting": "[6]", "value": 12, "unit": "%"}, {"measurement": "Population Fragmented Nuclei (%)", "setting": "[6]", "value": 13, "unit": "%"}, {"measurement": "Population Healthy Nuclei (%)", "setting": "[6]", "value": 77, "unit": "%"}, {"measurement": "Population Hoechst High Intensity Objects (%)", "setting": "[6]", "value": 4, "unit": "%"}, {"measurement": "Population Membrane Permeable-Phenotype (%)", "setting": "[6]", "value": 4, "unit": "%"}, {"measurement": "Population Mitochondria Different-Phenotype (%)", "setting": "[6]", "value": 8, "unit": "%"}, {"measurement": "Population Mitotic Cells (%)", "setting": "[6]", "value": 87, "unit": "%"}, {"measurement": "Population Normal (%)", "setting": "[6]", "value": 95, "unit": "%"}, {"measurement": "Population Pyknosed Nuclei (%)", "setting": "[6]", "value": 8, "unit": "%"}, {"measurement": "Population Tubulin-Different-Phenotype (%)", "setting": "[6]", "value": 28, "unit": "%"}, {"measurement": "Total Cell Count", "setting": "[6]", "value": 1632}, {"measurement": "Population Apoptotic (%)", "setting": "[7]", "value": "92% and 41%"}, {"measurement": "Population Fragmented Nuclei (%)", "setting": "[7]", "value": 19, "unit": "%"}, {"measurement": "Population Healthy Nuclei (%)", "setting": "[7]", "value": "33% and 54%"}, {"measurement": "Population Hoechst High Intensity Objects (%)", "setting": "[7]", "value": "22% and 18%"}, {"measurement": "Population Membrane Permeable-Phenotype (%)", "setting": "[7]", "value": "0% and 19%"}, {"measurement": "Population Mitochondria Different-Phenotype (%)", "setting": "[7]", "value": "100% and 41%"}, {"measurement": "Population Normal (%)", "setting": "[7]", "value": "77% and 81%"}, {"measurement": "Population Pyknosed Nuclei (%)", "setting": "[7]", "value": "47% and 26%"}, {"measurement": "Population Tubulin-Different-Phenotype (%)", "setting": "[7]", "value": 91, "unit": "%"}, {"measurement": "Population Fragmented Nuclei (%)", "setting": "[8]", "value": "8% and 4%"}, {"measurement": "Population Healthy Nuclei (%)", "setting": "[8]", "value": "39% and 72%"}, {"measurement": "Population Hoechst High Intensity Objects (%)", "setting": "[8]", "value": "4% and 7%"}, {"measurement": "Population Mitochondria Different-Phenotype (%)", "setting": "[8]", "value": "94% and 40%"}, {"measurement": "Population Normal (%)", "setting": "[8]", "value": "95% and 92%"}, {"measurement": "Population Pyknosed Nuclei (%)", "setting": "[8]", "value": "51% and 22%"}, {"measurement": "Population Tubulin-Different-Phenotype (%)", "setting": "[8]", "value": "96% and 98%"}, {"measurement": "Population Apoptotic (%)", "setting": "[9]", "value": 87, "unit": "%"}, {"measurement": "Population Fragmented Nuclei (%)", "setting": "[9]", "value": 23, "unit": "%"}, {"measurement": "Population Healthy Nuclei (%)", "setting": "[9]", "value": 46, "unit": "%"}, {"measurement": "Population Hoechst High Intensity Objects (%)", "setting": "[9]", "value": 30, "unit": "%"}, {"measurement": "Population Membrane Permeable-Phenotype (%)", "setting": "[9]", "value": 3, "unit": "%"}, {"measurement": "Population Mitochondria Different-Phenotype (%)", "setting": "[9]", "value": 100, "unit": "%"}, {"measurement": "Population Mitotic Cells (%)", "setting": "[9]", "value": 12, "unit": "%"}, {"measurement": "Population Normal (%)", "setting": "[9]", "value": 69, "unit": "%"}, {"measurement": "Population Pyknosed Nuclei (%)", "setting": "[9]", "value": 29, "unit": "%"}, {"measurement": "Population Tubulin-Different-Phenotype (%)", "setting": "[9]", "value": 88, "unit": "%"}, {"measurement": "Total Cell Count", "setting": "[9]", "value": 156}, {"measurement": "Population Apoptotic (%)", "setting": "[10]", "value": 75, "unit": "%"}, {"measurement": "Population Fragmented Nuclei (%)", "setting": "[10]", "value": 10, "unit": "%"}, {"measurement": "Population Healthy Nuclei (%)", "setting": "[10]", "value": 53, "unit": "%"}, {"measurement": "Population Hoechst High Intensity Objects (%)", "setting": "[10]", "value": 15, "unit": "%"}, {"measurement": "Population Membrane Permeable-Phenotype (%)", "setting": "[10]", "value": 9, "unit": "%"}, {"measurement": "Population Mitochondria Different-Phenotype (%)", "setting": "[10]", "value": 86, "unit": "%"}, {"measurement": "Population Mitotic Cells (%)", "setting": "[10]", "value": 24, "unit": "%"}, {"measurement": "Population Normal (%)", "setting": "[10]", "value": 84, "unit": "%"}, {"measurement": "Population Pyknosed Nuclei (%)", "setting": "[10]", "value": 35, "unit": "%"}, {"measurement": "Population Tubulin-Different-Phenotype (%)", "setting": "[10]", "value": 97, "unit": "%"}, {"measurement": "Total Cell Count", "setting": "[10]", "value": 164}]}]}
